Measured values collected from several papers.
Lines come from different studies, so protocols differ.
EGFR: Epidermal growth factor receptor (EGFR, Homo sapiens, UniProt P00533)
EGFR T790M: Epidermal growth factor receptor (EGFR, Homo sapiens, UniProt P00533, T790M)
EGFR del746-750: Epidermal growth factor receptor (EGFR, Homo sapiens, UniProt P00533, del746-750)
EGFR del747-752/P753S: Epidermal growth factor receptor (EGFR, Homo sapiens, UniProt P00533, del747-752/P753S)
EGFR L858R: Epidermal growth factor receptor (EGFR, Homo sapiens, UniProt P00533, L858R)
EGFR G719C: Epidermal growth factor receptor (EGFR, Homo sapiens, UniProt P00533, G719C)
EGFR A750P/del747-749: Epidermal growth factor receptor (EGFR, Homo sapiens, UniProt P00533, A750P/del747-749)
EGFR del752-759: Epidermal growth factor receptor (EGFR, Homo sapiens, UniProt P00533, del752-759)

SMILES | target | test | conditions | remaining binding [%]
N[C@H]1CCN(c2nccc(-c3cnn4ncccc34)n2)C1 | EGFR | binding | 1 µM | 100
CNC(=O)[C@@H]1CC[C@@H](n2c(-c3ccc4cnccc4c3)nc3ccc(C(=O)NCc4cccc(C(N)=O)c4)cc32)C1 | EGFR T790M | binding, competition with immobilised ligand | 1 µM | 72
O=C(c1ccc(Nc2ncc(Cl)c(-c3cc4ccccc4s3)n2)cc1)N1CCC(N2CCCC2)CC1 | EGFR del746-750 | binding, competition with immobilised ligand | 1 µM | 79
NS(=O)(=O)c1cc(NC(=O)C2(c3ccccc3Cl)CC2)ccc1Oc1cccc(Cl)c1 | EGFR del747-752/P753S | cell-free assay, competition with immobilised ligand | 1 µM | 57
Nc1ncc2c(n1)-c1c([nH]c3ccc(C#CC4CC4)cc13)CCCC2 | Epidermal growth factor receptor (EGFR, Homo sapiens, UniProt P00533, L858R/T790M) | binding, competition with immobilised ligand | 1 µM | 87
O=C(N1CCS(=O)(=O)CC1)N1C[C@H](c2ccc(OC(F)(F)F)cc2)C[C@H](c2nc(C3CC3)no2)C1 | EGFR L858R | cell-free assay, competition with immobilised ligand | 1 µM | 100
O=C(NCCCN1CCOCC1)c1ccc(Nc2nccc(-c3cc4ccccc4s3)n2)cc1 | EGFR L858R | binding, competition with immobilised ligand | 1 µM | 88
CN(C)c1nccc(-c2cnc3ncccn23)n1 | EGFR L858R | binding | 1 µM | 89
Cc1cnc(Nc2ccc(C(=O)N3CCC(N4CCCC4)CC3)cc2)nc1-c1cc2ccccc2s1 | EGFR | binding, competition with immobilised ligand | 1 µM | 83
CCC(=O)N[C@@H]1CC[C@H](C(=O)N(C)c2ccc(-c3nc4ccccc4o3)cc2)C1 | Epidermal growth factor receptor (EGFR, Homo sapiens, UniProt P00533, G719S) | cell-free assay, competition with immobilised ligand | 1 µM | 96
COc1ccnn2ncc(-c3ccnc(N(C)C)n3)c12 | EGFR L858R | binding | 1 µM | 100
Cn1nc(C(F)(F)F)cc1-c1cnc(N2CCc3cc(S(=O)(=O)Nc4c(F)cc(Cl)cc4F)cc(N4CCCC4=O)c32)nc1 | EGFR del747-752/P753S | cell-free assay, competition with immobilised ligand | 1 µM | 100
O=C(c1ccc(Nc2nccc(-c3cc4ccccc4s3)n2)cc1)N1CCC(N2CCCC2)CC1 | EGFR T790M | binding, competition with immobilised ligand | 1 µM | 67
COc1cnc(Nc2cccc(S(N)(=O)=O)c2)nc1N1CCN(c2ccccc2)C(=O)C1 | EGFR G719C | binding, competition with immobilised ligand | 1 µM | 100
Cc1noc([C@H]2C[C@@H](c3ccc(C(F)(F)F)cc3)CN(C(=O)N3CCS(=O)(=O)C3)C2)n1 | EGFR del747-752/P753S | cell-free assay, competition with immobilised ligand | 1 µM | 78
c1cncc(-c2cccc(Nc3nccc(NC4CCCCC4)n3)c2)c1 | EGFR A750P/del747-749 | binding, competition with immobilised ligand | 10 µM | 36
CCN1CCN(Cc2ccc(C(=O)Nc3ccc(C)c(Oc4ccc5c(c4)CC(=O)N5)c3)cc2C(F)(F)F)CC1 | EGFR del752-759 | binding, competition with immobilised ligand | 1 µM | 100
CN1CCN(c2ccc(Nc3nccc(-c4cccc([N+](=O)[O-])c4)n3)cc2C(F)(F)F)CC1 | EGFR T790M | binding | 10 µM | 45
C[C@@H]1CCN(c2nccc(-c3cnn4ncccc34)n2)C1 | EGFR G719C | binding | 1 µM | 87
c1ccc(N2CCN(Cc3nc4ccccc4[nH]3)CC2)nc1 | EGFR T790M | cell-free assay, competition with immobilised ligand | 1 µM | 99
CN(c1nccc(-c2cnn3ncccc23)n1)C1CC1 | EGFR del752-759 | binding | 1 µM | 100
CCOC(=O)c1cc2cc(-c3cc(C(=O)NCc4ccc(C(=O)O)cc4)nn3C)ccc2[nH]1 | EGFR del746-750 | cell-free assay, competition with immobilised ligand | 0.1 µM | 100
CN(CCCC(F)(F)F)c1nccc(-c2cnn3ncccc23)n1 | EGFR L858R | binding | 1 µM | 85
O=C(Nc1c[nH]nc1C(=O)NC1CCNCC1)c1cc(F)cc(F)c1 | EGFR A750P/del747-749 | binding, competition with immobilised ligand | 1 µM | 80
